This is a sample that favours compounds with a hit; in the whole collection about 2.7% have one here.
pPAFAH inh = pPAFAH enzyme inhibitors, primary screen, biochemical, fluorescence polarization, human; Platelet-activating factor acetylhydrolase (Homo sapiens), Q13093; recombinant pPAFAH, FP-rhodamine probe fluorescence polarization; inhibition, % at 3.39 µM; 330,000 tested, 1.5% active;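 active = inhibition above the mean inhibition across the screen plus 3 SD, cut at about 25% in these data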;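 note: inhibitors block binding of the rhodamine activity-based probe so polarization drops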
PAFAH2 inh = PAFAH2 enzyme inhibitors, primary screen, biochemical, fluorescence polarization, human. inhibition, % at 3.39 µM. AID 492956, 2010. 340,000 tested, 0.99% active. recombinant PAFAH2, FP-rhodamine activity probe. Platelet-activating factor acetylhydrolase 2, cytoplasmic (Homo sapiens), Q99487;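 active = inhibition above the mean over all tested compounds plus 3 SD, cut at about 30% in these data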;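 note: inhibitors block probe labeling of enzyme so polarization drops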
PAFAH1B3 inh = PAFAH1B3 enzyme inhibitors, primary screen, biochemical, fluorescence polarization, human; Platelet-activating factor acetylhydrolase IB subunit alpha1 (Homo sapiens), Q15102; recombinant PAFAH1B3, FP-rhodamine probe; inhibition, % at 3.39 µM; 340,000 tested, 0.28% active;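 active = inhibition above the screen-wide average of all tested compounds plus 3 SD, cut at about 25% in these data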
PAFAH1B2 inh = PAFAH1B2 enzyme inhibitors, primary screen, biochemical, fluorescence polarization, human | inhibition, % at 3.39 µM | AID 492953, 2010 | recombinant PAFAH1B2, FP-rhodamine activity probe | Platelet-activating factor acetylhydrolase IB subunit alpha2 (Homo sapiens), P68402 | 340,000 tested, 1.2% active;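 active = inhibition above the mean of all tested compounds plus 3 SD, cut at about 24% in these data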
Target sequence (P68402 whole entry, looked up): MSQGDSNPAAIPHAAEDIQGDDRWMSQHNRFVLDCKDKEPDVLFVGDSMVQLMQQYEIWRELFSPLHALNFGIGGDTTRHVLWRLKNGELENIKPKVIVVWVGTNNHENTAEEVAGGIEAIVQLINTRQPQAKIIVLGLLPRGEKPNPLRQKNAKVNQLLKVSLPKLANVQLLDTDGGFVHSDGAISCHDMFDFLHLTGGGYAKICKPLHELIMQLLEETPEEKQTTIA
ARFGAP1 inhibitor = inhibitors of rat ARFGAP1 GAP activity, primary screen, biochemical, fluorescence polarization, GDP tracer | Arfgap1-stimulated ARF1 GTP hydrolysis, GDP FP detection | 360,000 tested, 0.26% active | ADP-ribosylation factor GTPase-activating protein 1 (Rattus norvegicus), Q62848 | inhibition, % at 16.5 µM;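 active = inhibition above a per-plate limit, mean inhibition of low control wells plus 3 SD, cut at about 25% in these data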
Target sequence (Q62848 1-136 limits assumed): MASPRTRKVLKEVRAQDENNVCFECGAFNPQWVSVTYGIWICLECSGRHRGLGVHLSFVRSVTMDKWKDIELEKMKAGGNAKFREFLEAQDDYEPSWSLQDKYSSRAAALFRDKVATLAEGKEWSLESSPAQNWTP
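Material – truncated rat Arfgap1 GAP domain · Buffer or medium – HEPES-based buffer, pH 7.5 · Reagent – human ARF1(Δ1-17)-GTP substrate · Dosing – 16.5 µM single point, 1.26% DMSO · Schedule – GTP hydrolysis reaction 2 h at 25 °C · Technique – GDP detection by fluorescence polarization · Benchmarks – No-Arfgap1 wells (100%) versus DMSO full-reaction wells (0%) · Repeats – single replicate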
ASAP1 inh = inhibitors of human ASAP1 ArfGAP activity, primary screen, biochemical, fluorescence polarization; Arf-GAP with SH3 domain, ANK repeat and PH domain-containing protein 1 (Homo sapiens), …; ASAP1-stimulated ARF1 GTP hydrolysis, GDP FP detection; inhibition, % at 16.5 µM; 360,000 tested, 0.19% active; AID 624377, 2012; in the data active = inhibition above about 25%
Target sequence (Q9ULH1 325-724 limits assumed): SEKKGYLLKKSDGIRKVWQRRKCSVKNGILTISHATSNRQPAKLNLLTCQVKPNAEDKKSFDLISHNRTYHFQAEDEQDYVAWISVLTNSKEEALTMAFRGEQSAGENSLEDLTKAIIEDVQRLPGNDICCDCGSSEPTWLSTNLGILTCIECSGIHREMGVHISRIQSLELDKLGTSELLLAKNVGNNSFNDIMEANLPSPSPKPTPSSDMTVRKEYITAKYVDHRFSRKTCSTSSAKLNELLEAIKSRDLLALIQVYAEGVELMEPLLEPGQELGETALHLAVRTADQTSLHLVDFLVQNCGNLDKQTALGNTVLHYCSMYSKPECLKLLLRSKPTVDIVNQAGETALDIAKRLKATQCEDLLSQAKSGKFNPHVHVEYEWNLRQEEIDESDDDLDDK
ARFGAP1 confirm = ARFGAP1 inhibitor hit confirmation, biochemical, fluorescence polarization, triplicate; ARFGAP1-stimulated ARF1 GTP hydrolysis, GDP tracer FP; shares compounds with ARFGAP1 inhibitor; 890 tested, 30% active; inhibition, % at 16.5 µM;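 active = average inhibition over triplicates above the hit cutoff set in the earlier primary screen, cut at about 25% in these data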
Large screens that a line does not name were inactive (follow-up assays come after a bar, where shown); ! = not confirmed by another sample.

COc1cccc(CN(C)[C@H]2C[C@H]3c4[nH]c5ccccc5c4CCN3C[C@H]2[C@H](C)O)c1OC	none (no result: pPAFAH inh, PAFAH2 inh, PAFAH1B3 inh, PAFAH1B2 inh)
COc1cc(/C=C2\SC(=O)N(c3ccc(Cl)cc3)C2=O)cc([N+](=O)[O-])c1O	none (no result: pPAFAH inh)
O=C(N/N=C/c1sc(=O)n(Cc2ccc(Br)cc2)c1Cl)c1ccco1	ARFGAP1 inhibitor 39 | ARFGAP1 confirm 54
O=C(CSc1nnc(COc2ccc(Cl)cc2)o1)NC1CC2CCC1C2 (stereo not drawn)	PAFAH1B2 inh 24, ARFGAP1 inhibitor 30 | ARFGAP1 confirm inactive
COC(=O)/C=C1\OC(C)c2ccccc21 (stereo not drawn)	none (no result: pPAFAH inh, PAFAH2 inh, PAFAH1B3 inh, PAFAH1B2 inh)
O=C(NC1CC1)c1cc2c(s1)-c1ccccc1OC2	none
CC1CCCCN1CC(O)COCCC12CC3CC(CC(C3)C1)C2 (stereo not drawn)	ARFGAP1 inhibitor 25 | ARFGAP1 confirm inactive
Cc1ccc2cc(C)c3nnc(SCC(=O)Nc4nc5c(s4)CCCC5)n3c2c1C	ARFGAP1 inhibitor 27 | ARFGAP1 confirm inactive
Cc1ccc(S(=O)(=O)NCCC(=O)Nc2cccc(S(=O)(=O)N3CCCC3)c2)cc1C	ARFGAP1 inhibitor 34 | ARFGAP1 confirm inactive
COc1[nH]c2ccc(F)cc2c1C(=O)OCC1CCN(CCNS(C)(=O)=O)CC1	ARFGAP1 inhibitor 28 | ARFGAP1 confirm inactive
COc1ccc(C#Cc2cccc(-c3nc(C(=O)NCc4ccc(Oc5ccccc5)cc4)cc4c3[C@@H](CCO)N(S(=O)C(C)(C)C)C4)c2)cc1OC (stereo partly drawn)	none (no result: pPAFAH inh, PAFAH2 inh, PAFAH1B3 inh, PAFAH1B2 inh)
CCCCCn1c(=O)[nH]c2cc(C(=O)N3CCN(C(=O)OCC)CC3)ccc2c1=O	ARFGAP1 inhibitor 25 | ARFGAP1 confirm inactive
COc1ccc(C(=O)NC(=S)Nc2ccc(N3CCCC3)cc2)cc1	none
Cc1ccc(C2C(C#N)=C(N)Oc3cc4c(cc32)OCO4)cc1 (stereo not drawn)	ARFGAP1 inhibitor 25 | ARFGAP1 confirm inactive
Cc1cccc(C2=NN(c3ccccc3)[C@@H](C(=O)N3CCOC3=O)[C@@H]2c2ccccc2)c1	none
COc1cccc(CNC(=O)COC(=O)C2CC3CCCC(C2)C3=O)c1 (stereo not drawn)	none
O=C(O)c1cc(S(=O)(=O)Nc2ccc(N3CCCCC3)cc2)ccc1Cl	none
Cc1cccnc1Nc1nc(-c2ccc(O)cc2O)cs1	ARFGAP1 inhibitor 34 | ARFGAP1 confirm inactive
O=C(Nc1ccc(-c2cn3ccccc3n2)cc1)c1cccs1	ARFGAP1 inhibitor 25 | ARFGAP1 confirm 86
C=C(C)COc1ccc(-c2[nH]ncc2-c2ccc(OC)cc2)c(O)c1	ARFGAP1 inhibitor 26 | ARFGAP1 confirm inactive
Cc1ccc(/C(=N\O)c2oc3c(C)c4oc(=O)cc(C)c4cc3c2C)cc1	none
COC(=O)[C@]12C[C@H](CC(=O)NCc3cccc(C(F)(F)F)c3)C(=O)N(Cc3ccc4c(c3)OCO4)C1=C[C@H](C(C)(C)C)O[C@@H]2C	none (no result: pPAFAH inh, PAFAH2 inh, PAFAH1B3 inh, PAFAH1B2 inh)
O=C1S/C(=C\c2ccc(O)c([N+](=O)[O-])c2)C(=O)N1Cc1cccc([N+](=O)[O-])c1	none (no result: PAFAH2 inh, PAFAH1B3 inh, PAFAH1B2 inh)
O=P(OC1CCS(=O)(=O)C1)(c1ccccc1)c1ccccc1 (stereo not drawn)	ARFGAP1 inhibitor 27 | ARFGAP1 confirm inactive
COc1ccc2nc(/C=N/NC(=O)[C@H](CCSC)NC(=O)OC(C)(C)C)ccc2c1	ARFGAP1 inhibitor 27 | ARFGAP1 confirm inactive
C=CCNc1nc(NCCOC)c2sc(-c3ccccc3)cc2n1	ARFGAP1 inhibitor 28 (no result: pPAFAH inh, PAFAH2 inh, PAFAH1B3 inh, PAFAH1B2 inh) | ARFGAP1 confirm 40
O=C(Cc1ccccc1)N1O[C@H]2C=C[C@@H]1C2	none (no result: pPAFAH inh, PAFAH2 inh, PAFAH1B3 inh, PAFAH1B2 inh)
C=CCNc1nc(NCc2ccc(N(C)C)cc2)c2sc(-c3ccccc3)cc2n1	ARFGAP1 inhibitor 46 (no result: pPAFAH inh, PAFAH2 inh, PAFAH1B3 inh, PAFAH1B2 inh) | ARFGAP1 confirm inactive
Nc1ccc(-c2nc3ccc(N)cc3[nH]2)cc1	none
O=C(COC(=O)c1ccncc1)Nc1ccccc1	none
CN(CCO)C1=NS(=O)(=O)c2cc([N+](=O)[O-])ccc21	ARFGAP1 inhibitor 30 | ARFGAP1 confirm inactive
CCn1c2ccccc2c2cc(NC(=O)C(C)C)ccc21	none
CCCc1ccc(Oc2cn[nH]c2-c2ccc(O)cc2O)cc1	ARFGAP1 inhibitor 30 | ARFGAP1 confirm inactive
C[C@H](CO)N1C[C@H](C)[C@@H](CN(C)C(=O)Nc2ccc(C(F)(F)F)cc2)Oc2ccc(NC(=O)Nc3ccccc3)cc2C1=O	ARFGAP1 inhibitor 30 | ARFGAP1 confirm inactive
O=C1c2c(O)ccc(O)c2C(=O)c2c(NCCNCCO)ccc(NCCNCCO)c21	ARFGAP1 inhibitor 25! | ARFGAP1 confirm 56
Cc1cccc(N2CCN(C(=O)c3ccc(CNc4c(N5CCC(C)CC5)c(=O)c4=O)cc3)CC2C)c1 (stereo not drawn)	none
COC(=O)Nc1nc(-c2ccccc2)c(C(=O)c2ccc(Cl)cc2)s1	none
Cc1ccccc1-n1c(=O)cc(N2CCc3ccccc32)[nH]c1=O	ARFGAP1 inhibitor 25 | ARFGAP1 confirm inactive
COc1ccc(N(C(=O)c2ccco2)C(C(=O)NC2CCCC2)c2cccnc2)c(OC)c1 (stereo not drawn)	ARFGAP1 inhibitor 26 | ARFGAP1 confirm inactive
O=C(Cc1ccccc1)NC1(O)C(=O)c2ccccc2C1=O	ARFGAP1 inhibitor 27 (no result: PAFAH2 inh, PAFAH1B3 inh, PAFAH1B2 inh) | ARFGAP1 confirm inactive
Cc1ccc(C(=O)N[C@@H](C)CN2C3=NC[C@H](C(C)C)N3C[C@H]2Cc2ccc(O)cc2)cc1Br	ARFGAP1 inhibitor 26 | ARFGAP1 confirm inactive
CCC1(CC)Cc2ccccc2C2=C(C(=O)N3CCCCC3)C(=O)C(=O)N21	none
CCN(c1ccc(C)c(C)c1)S(=O)(=O)c1ccc2c(c1)CCN2C(=O)CCC(=O)O	ARFGAP1 inhibitor 29 | ARFGAP1 confirm inactive
O=C(CCCNC(=O)/C(=C/c1ccccc1F)NC(=O)c1ccccc1)OCc1ccccc1	ARFGAP1 inhibitor 27 | ARFGAP1 confirm inactive
O=C(NCc1cccs1)c1cc2c(s1)-c1ccccc1OC2	ARFGAP1 inhibitor 47 | ARFGAP1 confirm 47
CN(c1ccc(OCC(=O)Nc2ccc3[nH]c(=O)[nH]c3c2)cc1)S(=O)(=O)c1ccc(Cl)cc1	ARFGAP1 inhibitor 30 | ARFGAP1 confirm inactive
O=C(c1cc2cc(F)ccc2[nH]1)N1CCN(C(=O)c2ccco2)CC1	none
CCC(C)NC(=S)Nc1ccc(C(=O)OC)cc1 (stereo not drawn)	none
O=C(N=Nc1c(O)[nH]c2ccccc12)c1cc(-c2cccs2)[nH]n1	ARFGAP1 inhibitor 30 | ARFGAP1 confirm 32
CCOc1ccc(CNC(=O)Cn2nc(C)c3c(C)n(-c4ccc(C)cc4)nc3c2=O)cc1	ARFGAP1 inhibitor 34 | ARFGAP1 confirm inactive
Cc1cccc(N2CCN(C(=O)c3ccc4nccnc4c3)CC2C)c1 (stereo not drawn)	none
CCOc1ccc(-c2nnn(CC(=O)NCc3ccc4c(c3)OCO4)n2)cc1	ARFGAP1 inhibitor 29 | ARFGAP1 confirm inactive
